Where two headings read alike, the source gives them in different places.

Assay [1] deals with T1, B^0AT1 (SLC6A19) (Homo sapiens, UniProt Q695T7).
T1 sequence (Q695T7 1-634): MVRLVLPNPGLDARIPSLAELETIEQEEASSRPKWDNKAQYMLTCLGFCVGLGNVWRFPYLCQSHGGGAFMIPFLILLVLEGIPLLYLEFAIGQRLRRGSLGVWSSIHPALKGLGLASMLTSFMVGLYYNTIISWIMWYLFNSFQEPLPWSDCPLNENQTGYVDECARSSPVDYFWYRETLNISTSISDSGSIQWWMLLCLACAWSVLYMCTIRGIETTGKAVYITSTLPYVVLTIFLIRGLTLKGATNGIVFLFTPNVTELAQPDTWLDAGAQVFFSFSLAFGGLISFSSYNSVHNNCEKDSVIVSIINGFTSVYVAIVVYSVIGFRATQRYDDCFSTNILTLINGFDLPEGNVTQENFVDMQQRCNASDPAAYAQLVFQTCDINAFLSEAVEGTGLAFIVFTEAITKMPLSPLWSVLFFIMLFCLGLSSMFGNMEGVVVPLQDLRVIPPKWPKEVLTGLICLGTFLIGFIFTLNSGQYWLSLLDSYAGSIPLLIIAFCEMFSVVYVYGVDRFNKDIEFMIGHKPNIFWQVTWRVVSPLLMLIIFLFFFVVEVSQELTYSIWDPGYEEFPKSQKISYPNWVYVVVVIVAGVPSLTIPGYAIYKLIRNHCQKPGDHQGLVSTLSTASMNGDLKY
T1 sequence (Q9HBJ8 15-222 partner): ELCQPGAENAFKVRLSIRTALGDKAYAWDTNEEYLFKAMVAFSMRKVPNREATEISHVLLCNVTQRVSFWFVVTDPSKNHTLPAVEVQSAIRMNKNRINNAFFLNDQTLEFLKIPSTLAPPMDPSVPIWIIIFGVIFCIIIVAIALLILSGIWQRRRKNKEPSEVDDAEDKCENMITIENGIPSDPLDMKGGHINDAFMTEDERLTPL
Briefly: Optimized radioactive L-[14C]leucine uptake. Type of assay: cell-based.

For assay [2], the target named is T1, B^0AT1 (SLC6A19). Briefly: FLIPR membrane potential transport assay in CHO-BC cells. Conditions: read-out: inhibition at 30 µM. Type of assay: cell-based. Put shortly: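 CHO cells (Flp-In) stably expressing B0AT1 with collectrin, passages <10, seeded at 60,000 cells/well overnight. Washed three times in HBSS + 5 mM glucose, pH 7.5. Preincubated 30 min at room temperature with test compound plus membrane-potential dye. Read fluorescence (ex 530/em 565 nm) every 10 s before and after adding L-leucine to 1.5 mM final, at room temperature.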

Assay [3] concerns B^0AT1. Conditions: substrate; cited from earlier work.
The target of assay [4] is T1, B^0AT1 (SLC6A19). Conditions: read-out: IC50 range of initially identified inhibitors; cited from earlier work.

As to `CCNC(=O)/C=C/c1cccc(Br)c1` [Cinromide, cinromide], the IC50 (as a rule, the concentration that gives 50% inhibition) in assay [1] was 0.8 ± 0.1 µM. On to `Cc1cc(Cl)cc(C)c1OCC(=O)NC(C)C` [JX8, 2-(4-chloro-2,6-dimethylphenoxy)-N-isopropylacetamide], for which the inhibition (commonly how much of the control response was suppressed) at 30 µM in assay [2] is 8%. For the compound `N[C@@H](Cc1c[nH]c2ccccc12)C(=O)O` [L-tryptophan], the “Vmax relative to that of L-methionine” value in assay [3] was 10%. On to `CS(=O)(=O)Nc1ccc([N+](=O)[O-])cc1Oc1ccccc1` [Nimesulide, nimesulide], for which the IC50 in assay [4] is 10 to 100 µM. For the compound `CN1[C@@H]2CC[C@H]1C[C@@H](OC(c1ccccc1)c1ccccc1)C2` [benztropine], the IC50 in assay [4] was 10 to 100 µM.

(Values after article PMC11341722 (Nature Communications, 2024).)
